In ChEMBL document CHEMBL4041463, “Pyrazolo[1,5-a]pyridine-3-carboxamide hybrids: Design, synthesis and evaluation of anti-tubercular activity” (Eur J Med Chem, 2017):
Values after ≈ are worked out from the molar mass of the structure shown.

test system: Mycobacterium tuberculosis; test: Antitubercular activity against Mycobacterium tuberculosis H37Rv measured on day 7 post dose by microplate alamar blue assay; type: functional; details: 168 h
How it was run: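 MABA against H37Rv in 7H12 medium, two-fold dilutions, final 0.05–5 or 0.004–1 µg/mL (DMSO stocks 5 or 2 mg/mL). Inoculum 2×10⁵ cfu/mL, 37 °C. On day 7, Tween 80 and Alamar Blue added; fluorescence (ex 530/em 590) read after 16–24 h. MIC = interpolated lowest concentration giving ≥90% fluorescence reduction versus bacteria-only controls. INH and RIF as controls.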

Question: How did the MIC90 turn out when `CCc1nn2ccc(Cl)cc2c1C(=O)NCc1ccc(-c2ccc(OC(F)(F)F)cc2)nc1` was run?
Answer: Its MIC90 is 0.2 µg/mL (≈ 0.421 µM).

Question: Which MIC90 does the source give for `CCc1nn2ccc(Cl)cc2c1C(=O)NCC1CCN(CC23CC4CC(CC(C4)C2)C3)CC1` here?
Answer: Its MIC90 is > 1 µg/mL.

Question: For `Cc1ccn2nc(C)c(C(=O)NCc3ccc(N4CCC(Oc5ccc(OC(F)(F)F)cc5)CC4)cc3)c2c1`, which MIC90 is on record?
Answer: The MIC90 was 0.006 µg/mL (≈ 0.0111 µM).

Question: Which MIC90 does the source give for `CCc1nn2ccc(Cl)cc2c1C(=O)NC/C=C(\C)CCC=C(C)C` here?
Answer: The MIC90 was 0.17 µg/mL (≈ 0.472 µM).

Question: With `Cc1ccn2nc(C)c(C(=O)NCc3ccc(OC(F)(F)F)cc3)c2c1` as the compound, how does the MIC90 read?
Answer: Its MIC90 is 0.91 µg/mL (≈ 2.5 µM).

Question: Which MIC90 does the source give for `NNC(=O)c1ccncc1` [ISONIAZID] here?
Answer: The MIC90 was 0.1 µg/mL (≈ 0.729 µM).

Question: With `CO[C@H]1/C=C/O[C@@]2(C)Oc3c(C)c(O)c4c(O)c(c(/C=N/N5CCN(C)CC5)c(O)c4c3C2=O)NC(=O)/C(C)=C\C=C\[C@H](C)[C@H](O)[C@@H](C)[C@@H](O)[C@@H](C)[C@H](OC(C)=O)[C@@H]1C` [RIFAMPIN] as the compound, how does the MIC90 read?
Answer: The MIC90 was 0.003 µg/mL (≈ 0.00365 µM).
